Results taken from ChEMBL document CHEMBL1123718, “Analogues and derivatives of tenoxicam. 1. Synthesis and antiinflammatory activity of analogues with different residues on the ring nitrogen and the amide nitrogen” (1987).

How the values were obtained:
Rattus norvegicus [1] = test: Anti-inflammatory activity was assessed by estimating threshold pain response after oral administration to rats; format: functional
Method in brief: (§1)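 Kaolin paw model in female Füllinsdorf rats (about 70 g): 0.1 mL of 10% kaolin s.c. into the right hind paw, with oral drug in 0.5% tragacanth at 0.5 h before and 3.5 h after. Pressure pain threshold was measured after kaolin, and its increase was expressed as % of controls. ED100 was read graphically from group means, or by logit analysis with 95% CI.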

Rattus norvegicus [2] = test: Anti-inflammatory activity was assessed by estimating kaolin-induced edema in rat hind paw, by administering orally; format: functional; conditions: po
Method in brief: (§2)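 Female Füllinsdorf albino rats (about 70 g) got 0.1 mL of 10% kaolin suspension s.c. into the right hind paw. Drug in 0.5% tragacanth was given po 0.5 h before and 3.5 h after kaolin. Paw diameter was measured, and edema inhibition was expressed as % of controls. A phenylbutazone 30 mg/kg po validation group ran in each set. ED30 came from group means graphically, or from logit analysis with 95% CI.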

Rattus norvegicus [3] = test: Ulcerogenic potential was assessed in a rat model by the enhancement of stress-induced gastric mucosal lesions after oral administration; format: functional; conditions: Gastric mucosa
Method in brief: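 Female Füllinsdorf albino rats (about 160 g) were starved 24 h and given drug po in 0.5% tragacanth. They then had 2 h cold-water stress (22.5 °C) and were sacrificed. Rats with macroscopic gastric mucosal erosions were counted. ED50 was defined as the dose giving lesions in 50% of animals and calculated by probit analysis with 95% CI.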

Rattus norvegicus [4] = test: Anti-inflammatory activity was assessed by estimating kaolin-induced edema in rat hind paw, by administering orally;NE denotes not effective up to 100 mg/kg; format: functional, organism-based; design: dose 100 mg/kg; method in brief: as §2
Rattus norvegicus [5] = test: Anti-inflammatory activity was assessed by estimating threshold pain response after oral administration to rats; NE denotes not effective up to 100 mg/kg; format: functional, organism-based; design: dose 100 mg/kg; method in brief: as §1
Rattus norvegicus [6] = test: Anti-inflammatory activity was assessed by estimating threshold pain response after oral administration to rats;NE not effective up to 100 mg/kg; format: functional, organism-based; design: dose 100 mg/kg; method in brief: as §1
Rattus norvegicus [7] = test: Anti-inflammatory activity was assessed by estimating kaolin-induced edema in rat hind paw, by administering orally;NE not effective up to 100 mg/kg; format: functional, organism-based; design: dose 100 mg/kg; method in brief: as §2
Rattus norvegicus [8] = test: Anti-inflammatory activity was assessed by estimating kaolin-induced edema in rat ind paw, by administering orally; format: functional; conditions: po; method in brief: as §2
Rattus norvegicus [9] = test: Anti-inflammatory activity was assessed by estimating kaolin-induced edema in rat hind paw, by administering orally; NE not effective up to 100 mg/kg; format: functional, organism-based; design: dose 100 mg/kg; method in brief: as §2
Rattus norvegicus [10] = test: Anti-inflammatory activity was assessed by estimating threshold pain response after oral administration to rats; NE not effective up to 100 mg/kg; format: functional, organism-based; design: dose 100 mg/kg; method in brief: as §1

SMILES | ED100 (Rattus norvegicus [1]) [mg/kg] | ED30 (Rattus norvegicus [2]) [mg/kg] | ED50 (Rattus norvegicus [3]) [mg/kg] | other results
CN1C(C(=O)Nc2cccc(Cl)c2)=C(O)c2sccc2S1(=O)=O | >100 | > 100 | – | –
Cc1cccc(NC(=O)C2=C(O)c3sccc3S(=O)(=O)N2C)c1 | 3.9 | 43.4 | 7 | –
CN1C(C(=O)Nc2ccccn2)=C(O)c2sccc2S1(=O)=O [TENOXICAM] | 5.3 | 2.6 | 0.7 | –
CN1C(C(=O)Nc2ccc(O)cc2)=C(O)c2sccc2S1(=O)=O | – | – | – | ED30 (Rattus norvegicus [4]): No effect; ED100 (Rattus norvegicus [5]): No effect
Cc1noc(NC(=O)C2=C(O)c3sccc3S(=O)(=O)N2C)c1C | – | – | – | ED100 (Rattus norvegicus [6]): No effect; ED30 (Rattus norvegicus [7]): No effect
Cc1cccc(NC(=O)C2=C(O)c3sccc3S(=O)(=O)N2C)n1 | 27.4 | 30 | 0.5 | –
CN1C(C(=O)Nc2ccncc2)=C(O)c2sccc2S1(=O)=O | – | – | – | ED30 (Rattus norvegicus [4]): No effect; ED100 (Rattus norvegicus [5]): No effect
O=C(Nc1ccccn1)C1=C(O)c2sccc2S(=O)(=O)N1 | >100 | > 100 | – | –
CN1C(C(=O)Nc2ccccc2)=C(O)c2sccc2S1(=O)=O | 75 | > 100 | – | –
CN1C(C(=O)Nc2cccnc2)=C(O)c2sccc2S1(=O)=O | >100 | – | 6.3 | ED30 (Rattus norvegicus [8]): 63.7 mg/kg
CN1C(C(=O)Nc2nccs2)=C(O)c2sccc2S1(=O)=O | 14 | 20 | 2.2 | –
Cc1cc(NC(=O)C2=C(O)c3sccc3S(=O)(=O)N2C)no1 | 24 | 20 | – | –
Cc1cc(NC(=O)C2=C(O)c3sccc3S(=O)(=O)N2C)nc(C)n1 | – | – | – | ED30 (Rattus norvegicus [9]): No effect; ED100 (Rattus norvegicus [10]): No effect
CCN1C(C(=O)Nc2ccccn2)=C(O)c2sccc2S1(=O)=O | 24 | – | – | ED30 (Rattus norvegicus [7]): No effect
CN1C(C(=O)Nc2ccccn2)=C(O)c2ccccc2S1(=O)=O [PIROXICAM] | 4 | 1.9 | 0.5 | –
CN1C(C(=O)Nc2cnccn2)=C(O)c2sccc2S1(=O)=O | 56 | 70 | 1.8 | –
CN1C(C(=O)Nc2ncccn2)=C(O)c2sccc2S1(=O)=O | – | – | – | ED30 (Rattus norvegicus [7]): No effect; ED100 (Rattus norvegicus [10]): No effect
